The target in data set [1] is T1, UDP-glucuronosyltransferase 1A3 (Homo sapiens, UniProt P35503).
T1 sequence (P35503 whole entry): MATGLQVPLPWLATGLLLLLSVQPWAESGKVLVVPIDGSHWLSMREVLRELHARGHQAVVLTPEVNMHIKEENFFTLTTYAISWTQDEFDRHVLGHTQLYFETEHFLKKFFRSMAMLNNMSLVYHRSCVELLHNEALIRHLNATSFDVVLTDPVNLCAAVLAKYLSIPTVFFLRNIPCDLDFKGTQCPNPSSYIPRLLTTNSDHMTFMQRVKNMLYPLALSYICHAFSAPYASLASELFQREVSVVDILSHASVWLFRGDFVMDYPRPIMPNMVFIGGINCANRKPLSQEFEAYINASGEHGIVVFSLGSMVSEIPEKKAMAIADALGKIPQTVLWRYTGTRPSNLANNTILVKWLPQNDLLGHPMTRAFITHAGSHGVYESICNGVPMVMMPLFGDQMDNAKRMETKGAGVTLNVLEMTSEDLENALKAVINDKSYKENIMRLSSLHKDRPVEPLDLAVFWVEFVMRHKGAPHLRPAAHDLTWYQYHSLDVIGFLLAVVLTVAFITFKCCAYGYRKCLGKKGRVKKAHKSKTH
The data set can be described thus: Drug level assessed as human UGT1A3-mediated compound formation from 5 to 50 uM T-5224 after 60 mins in presence of UDP-glucuronic acid using 0.05 to 0.2 mg/ml by HPLC method. In kind it is ADME. The note with it: recombinant enzyme, 1 h. A digest of the protocol: (§1)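 Recombinant human UGT microsomes from baculovirus-infected insect cells, 0.1 mg protein/mL, in 50 mM Tris-HCl pH 7.5, 8 mM MgCl2, alamethicin. T-5224 in DMSO (2% v/v final). Preincubated 5 min at 37°C, started with 2 mM UDPGA, run 60 min at 37°C and stopped with acetonitrile. Glucuronides resolved by C18 HPLC with UV at 290 nm. Linearity was checked at 0.05–0.2 mg/mL protein and 10–60 min.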

For data set [2], the system named is Liver microsome. The data set can be described thus: Drug level in pooled human liver microsomes treated with 10 uM T-5224 assessed as compound formation after 10 mins by HPLC method. In kind it is ADME. The procedure, abridged:
(§2)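 Pooled human liver microsomes at 0.5 mg protein/mL, or pooled intestinal microsomes at 0.25 mg/mL, in 50 mM Tris-HCl pH 7.5, 8 mM MgCl2, alamethicin, with 2 mM UDPGA. T-5224 at 10 μM, 10 min at 37°C after 5 min preincubation; stopped with acetonitrile. HPLC with UV at 290 nm. Linearity was tested over 0.1–1.0 mg/mL protein and 5–30 min.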

In data set [3] the target is T1, UDP-glucuronosyltransferase 1A3. Description: Drug level assessed as human UGT1A3-mediated compound formation from 5 to 50 uM T-5224 after 10 to 60 mins in presence of UDP-glucuronic acid by HPLC method. In kind it is ADME. The note with it: recombinant enzyme. The procedure, abridged:
as §1

The subject of data set [4] is Liver microsome. The data set can be described thus: Drug level in pooled human liver microsomes treated with 10 uM T-5224 assessed as compound formation after 10 mins using 0.1 to 1.0 mg/ml microsomal protein content by HPLC method. In kind it is ADME. The procedure, abridged: as §2
In data set [5] the target is T2, UDP-glucuronosyltransferase 1A1 (Homo sapiens, UniProt P22309).
T2 sequence (P22309 whole entry): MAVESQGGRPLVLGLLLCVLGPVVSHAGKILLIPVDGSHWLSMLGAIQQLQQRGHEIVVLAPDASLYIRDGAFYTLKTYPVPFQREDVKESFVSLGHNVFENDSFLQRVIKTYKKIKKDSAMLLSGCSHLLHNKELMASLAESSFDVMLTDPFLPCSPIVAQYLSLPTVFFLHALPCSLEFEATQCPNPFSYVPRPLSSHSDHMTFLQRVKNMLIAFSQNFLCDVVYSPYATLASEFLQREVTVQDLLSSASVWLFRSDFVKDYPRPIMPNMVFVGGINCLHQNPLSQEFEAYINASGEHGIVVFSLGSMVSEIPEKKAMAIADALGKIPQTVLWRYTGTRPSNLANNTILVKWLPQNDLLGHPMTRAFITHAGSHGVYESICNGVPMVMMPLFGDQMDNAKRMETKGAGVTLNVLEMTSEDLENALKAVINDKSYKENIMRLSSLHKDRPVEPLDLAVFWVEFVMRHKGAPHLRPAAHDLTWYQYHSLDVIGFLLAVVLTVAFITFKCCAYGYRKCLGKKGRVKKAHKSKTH
Description: Drug level assessed as human UGT1A1-mediated compound formation from 5 to 50 uM T-5224 after 60 mins in presence of UDP-glucuronic acid by HPLC method. In kind it is ADME. The note with it: recombinant enzyme, 1 h. A digest of the protocol: as §1

Data set [6] concerns Liver microsome. Description: Drug level in pooled human liver microsomes treated with T-5224 assessed as compound formation in presence of UDPGA by LC-MS/MS method. In kind it is ADME.
Data set [7] deals with T1, UDP-glucuronosyltransferase 1A3. The data set can be described thus: Drug level assessed as human UGT1A3-mediated compound formation from 5 to 50 uM T-5224 after 60 mins in presence of UDP-glucuronic acid by HPLC method. In kind it is ADME. The note with it: recombinant enzyme, 1 h. A digest of the protocol:
as §1

Data set [8] has as its target T2, UDP-glucuronosyltransferase 1A1. The data set can be described thus: Drug level assessed as human UGT1A1-mediated compound formation from 5 to 50 uM T-5224 after 60 mins in presence of UDP-glucuronic acid using 0.05 to 0.2 mg/ml by HPLC method. In kind it is ADME. The note with it: recombinant enzyme, 1 h. The procedure, abridged:
as §1

A short description of data set [9]: Drug level in pooled human intestinal microsomes treated with 10 uM T-5224 assessed as compound formation after 10 mins by HPLC method. In kind it is ADME, Intestine, Microsome. A digest of the protocol:
as §2

A short description of data set [10]: Drug level in pooled human intestinal microsomes treated with 10 uM T-5224 assessed as compound formation after 5 to 30 mins by HPLC method. In kind it is ADME, Intestine, Microsome. The procedure, abridged:
as §2

Data set [11] is described as follows: Drug level in pooled human intestinal microsomes treated with 10 uM T-5224 assessed as compound formation after 10 mins using 0.1 to 1.0 mg/ml microsomal protein content by HPLC method. In kind it is ADME, Intestine, Microsome. A digest of the protocol:
as §2

The target in data set [12] is T2, UDP-glucuronosyltransferase 1A1. Description: Drug level assessed as human UGT1A1-mediated compound formation from 5 to 50 uM T-5224 after 10 to 60 mins in presence of UDP-glucuronic acid by HPLC method. In kind it is ADME. The note with it: recombinant enzyme. The procedure, abridged: as §1
The subject of data set [13] is Liver microsome. Description: Drug level in pooled human liver microsomes treated with 10 uM T-5224 assessed as compound formation after 5 to 30 mins by HPLC method. In kind it is ADME. The procedure, abridged: as §2
Substrate in data set [14]: O=C(O)CCc1cc(C(=O)c2ccc(OC3CCCC3)cc2O)ccc1OCc1ccc2c(O)noc2c1
The data set can be described thus: Drug metabolism assessed as human UGT1A3-mediated T-5224 acyl O-glucuronide formation after 10 to 60 mins in presence of UDP-glucuronic acid by HPLC method. In kind it is ADME. A digest of the protocol: (§3)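 Kinetics used recombinant UGT1A1, 1A3 or 1A8 (0.1 mg protein/mL) with T-5224 at 1–50 μM, 2 mM UDPGA and 60 min at 37°C, in triplicate. G2/G3 were measured by HPLC at 290 nm and fitted to a substrate-inhibition model (Vmax, Km, Ksi). UGT content was quantified by immunoblot, and kcat = Vmax/E0 was derived from it.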

Substrate in data set [15]: O=C(O)CCc1cc(C(=O)c2ccc(OC3CCCC3)cc2O)ccc1OCc1ccc2c(O)noc2c1
Description: Drug metabolism assessed as Kcat to Km ratio for human UGT1A3-mediated T-5224 acyl O-glucuronide formation per mg protein after 10 to 60 mins in presence of UDP-glucuronic acid by HPLC method. In kind it is ADME. The procedure, abridged: as §3

Substrate in data set [16]: O=C(O)CCc1cc(C(=O)c2ccc(OC3CCCC3)cc2O)ccc1OCc1ccc2c(O)noc2c1
Description: Drug metabolism assessed as Kcat to Km ratio for human UGT1A3-mediated T-5224 hydroxyl O-glucuronide formation per mg protein after 10 to 60 mins in presence of UDP-glucuronic acid by HPLC method. In kind it is ADME. The procedure, abridged:
as §3

Substrate in data set [17]: O=C(O)CCc1cc(C(=O)c2ccc(OC3CCCC3)cc2O)ccc1OCc1ccc2c(O)noc2c1
Description: Drug metabolism assessed as human UGT1A3-mediated T-5224 hydroxyl O-glucuronide formation after 10 to 60 mins in presence of UDP-glucuronic acid by HPLC method. In kind it is ADME. A digest of the protocol: as §3

Substrate in data set [18]: O=C(O)CCc1cc(C(=O)c2ccc(OC3CCCC3)cc2O)ccc1OCc1ccc2c(O)noc2c1
Description: Drug metabolism assessed as human UGT1A8-mediated T-5224 hydroxyl O-glucuronide formation after 10 to 60 mins in presence of UDP-glucuronic acid by HPLC method. In kind it is ADME. The procedure, abridged: as §3

Substrate in data set [19]: O=C(O)CCc1cc(C(=O)c2ccc(OC3CCCC3)cc2O)ccc1OCc1ccc2c(O)noc2c1
Description: Drug metabolism assessed as Kcat to Km ratio for human UGT1A1-mediated T-5224 acyl O-glucuronide formation per mg protein after 10 to 60 mins in presence of UDP-glucuronic acid by HPLC method. In kind it is ADME. A digest of the protocol: (§4)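 Recombinant human UGT1A1 from baculovirus-infected insect cells, 0.1 mg protein/mL, in 50 mM Tris-HCl pH 7.5 with 8 mM MgCl2 and alamethicin. T-5224 at 10–50 μM (2% DMSO final). After 5 min preincubation at 37°C, 2 mM UDPGA starts the reaction; 60 min at 37°C, stopped with acetonitrile. Glucuronides quantified by HPLC-UV at 290 nm, triplicate points. Substrate-inhibition fit gives Vmax, Km and Ksi. kcat = Vmax/E0, with UGT content taken from immunoblot.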

Substrate in data set [20]: O=C(O)CCc1cc(C(=O)c2ccc(OC3CCCC3)cc2O)ccc1OCc1ccc2c(O)noc2c1
Description: Drug metabolism assessed as human UGT1A1-mediated T-5224 acyl O-glucuronide formation after 10 to 60 mins in presence of UDP-glucuronic acid by HPLC method. In kind it is ADME. The procedure, abridged:
as §4

Substrate in data set [21]: O=C(O)CCc1cc(C(=O)c2ccc(OC3CCCC3)cc2O)ccc1OCc1ccc2c(O)noc2c1
Description: Drug metabolism assessed as human UGT1A1-mediated T-5224 hydroxyl O-glucuronide formation after 10 to 60 mins in presence of UDP-glucuronic acid by HPLC method. In kind it is ADME. The procedure, abridged:
as §4

Substrate in data set [22]: O=C(O)CCc1cc(C(=O)c2ccc(OC3CCCC3)cc2O)ccc1OCc1ccc2c(O)noc2c1
The data set can be described thus: Drug metabolism assessed as Kcat to Km ratio for human UGT1A1-mediated T-5224 hydroxyl O-glucuronide formation per mg protein after 10 to 60 mins in presence of UDP-glucuronic acid by HPLC method. In kind it is ADME. A digest of the protocol:
as §4

Consider `O=C(CCc1cc(C(=O)c2ccc(OC3CCCC3)cc2O)ccc1OCc1ccc2c(O)noc2c1)O[C@@H]1O[C@H](C(=O)O)[C@@H](O)[C@H](O)[C@H]1O`, for which the Drug metabolism result in data set [1] is listed as “Dose-dependent effect”; in the data set on Liver microsome [2] it was “metabolite_detected”; in [3] it was “Dose-dependent effect”; in the data set on Liver microsome [4], “Dose-dependent effect”; in data set [5], “metabolite_detected”; in the data set with Liver microsome [6], “metabolite_detected”. In addition, the Drug metabolism entry in [7] is “metabolite_detected”; in data set [8], “Dose-dependent effect”; in [9], “metabolite_detected”; in data set [10], “Dose-dependent effect”; in data set [11], “Dose-dependent effect”; in data set [12], “Dose-dependent effect”. Besides, the Drug metabolism entry in the data set on Liver microsome [13] was “Dose-dependent effect”.

B1: UDP-glucuronosyltransferase 1A3 (Homo sapiens) (protein)
chain: T1 sequence (P35503 whole entry)
For B1, the values for the Km in [14] and in [17] were 7.21 µM and 17.9 µM, respectively. The kcat in data set [14] was 0.00182 s⁻¹; in [17], 0.0138 s⁻¹. Further, the kcat/Km in data set [15] came out at 252 M⁻¹ s⁻¹; in data set [16], 774 M⁻¹ s⁻¹.

B2: UDP-glucuronosyltransferase 1A8 (Homo sapiens) (protein)
chain: MARTGWTSPIPLCVSLLLTCGFAEAGKLLVVPMDGSHWFTMQSVVEKLILRGHEVVVVMPEVSWQLGKSLNCTVKTYSTSYTLEDLDREFMDFADAQWKAQVRSLFSLFLSSSNGFFNLFFSHCRSLFNDRKLVEYLKESSFDAVFLDPFDACGLIVAKYFSLPSVVFARGIACHYLEEGAQCPAPLSYVPRILLGFSDAMTFKERVRNHIMHLEEHLFCQYFSKNALEIASEILQTPVTAYDLYSHTSIWLLRTDFVLDYPKPVMPNMIFIGGINCHQGKPLPMEFEAYINASGEHGIVVFSLGSMVSEIPEKKAMAIADALGKIPQTVLWRYTGTRPSNLANNTILVKWLPQNDLLGHPMTRAFITHAGSHGVYESICNGVPMVMMPLFGDQMDNAKRMETKGAGVTLNVLEMTSEDLENALKAVINDKSYKENIMRLSSLHKDRPVEPLDLAVFWVEFVMRHKGAPHLRPAAHDLTWYQYHSLDVIGFLLAVVLTVAFITFKCCAYGYRKCLGKKGRVKKAHKSKTH
Take B2: in [18], the Km worked out at 6.05 µM, the Vmax amounted to 0.000206 µmol/min, the kcat came out at 0.00184 s⁻¹ and the kcat/Km came out at 303 M⁻¹ s⁻¹.

B3: UDP-glucuronosyltransferase 1A1 (Homo sapiens) (protein)
chain: T2 sequence (P22309 whole entry)
B3: the kcat/Km came out at 903 M⁻¹ s⁻¹ in data set [19] and 284 M⁻¹ s⁻¹ in data set [22]. For the same molecule, the Km in data set [20] was found to be 7.91 µM; in data set [21] it was 5.56 µM. Moreover, the kcat worked out at 0.0072 s⁻¹ in data set [20] and 0.00158 s⁻¹ in data set [21].

These data come from ChEMBL document CHEMBL3526015, “Metabolism of the c-Fos/activator protein-1 inhibitor T-5224 by multiple human UDP-glucuronosyltransferase isoforms” (Drug Metab Dispos, 2011).
